Measured values from ChEMBL document CHEMBL1121393, “Synthesis and biological activity of flavipucine analogues” (1980).
Values after ≈ are worked out from the molar mass of the structure shown.

Legend:
Format in all cases: functional
Pseudomonas aeruginosa = assay: Tested in vitro for antibacterial activity against Pseudomonas aeruginosa
How it was run: (§1)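 MICs determined by twofold agar dilution in nutrient agar with 0.2% yeast extract. Organisms were inoculated onto the plates with a Steers multiple inoculator.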

Staphylococcus aureus = assay: Tested in vitro for antibacterial activity against Staphylococcus aureus; how it was run: as §1
Klebsiella aerogenes = assay: Tested in vitro for antibacterial activity against Aerobacter aerogenes; how it was run: as §1
Proteus vulgaris = assay: Tested in vitro for antibacterial activity against Proteus volgaris; how it was run: as §1
Escherichia coli = assay: Tested in vitro for antibacterial activity against Escherichia coli; how it was run: as §1
Alternaria solani = assay: Tested for antifungal activity against Alternaria solani
Aspergillus niger = assay: Tested for antifungal activity against Aspergillus niger
[1] = tested on: Bordetella bronchiseptica; assay: Tested in vitro for antibacterial activity against Bordetella bronchiseptica; how it was run: as §1
Klebsiella pneumoniae = assay: Tested in vitro for antibacterial activity against Klebsiella pneumoniae; how it was run: as §1
Aureobasidium pullulans = assay: Tested for antifungal activity against Pullaria pullulans

SMILES	MIC (Pseudomonas aeruginosa) [µg/mL]	MIC (Staphylococcus aureus) [µg/mL]	MIC (Klebsiella aerogenes) [µg/mL]	MIC (Proteus vulgaris) [µg/mL]	MIC (Escherichia coli) [µg/mL]	MIC (Alternaria solani) [µg/mL]	MIC (Aspergillus niger) [µg/mL]	MIC [1] [µg/mL]	MIC (Klebsiella pneumoniae) [µg/mL]	MIC (Aureobasidium pullulans) [µg/mL]
CC1=CC(=O)[C@@]2(O[C@@H]2C(=O)CC(C)C)C(=O)N1C	> 100	12.5 (≈ 49.7 µM)	> 100	6.3 (≈ 25.1 µM)	100 (≈ 398 µM)	6.3 (≈ 25.1 µM)	50 (≈ 199 µM)	100 (≈ 398 µM)	50 (≈ 199 µM)	
CC(=O)[C@H]1O[C@@]12C(=O)C=C(C)NC2=O	50 (≈ 256 µM)	100 (≈ 512 µM)	> 100	> 100	50 (≈ 256 µM)	> 100	> 100	> 100	> 100	> 100
CC1=CC(=O)[C@@]2(O[C@H]2C(=O)CC(C)C)C(=O)N1	> 100	6.3 (≈ 26.6 µM)	100 (≈ 421 µM)	6.3 (≈ 26.6 µM)	50 (≈ 211 µM)	50 (≈ 211 µM)	> 100	50 (≈ 211 µM)	6.3 (≈ 26.6 µM)	
CC(C)CC(=O)C1OC12C(=O)CC(C)(C)CC2=O (stereo unspecified)	50 (≈ 198 µM)	25 (≈ 99.1 µM)	25 (≈ 99.1 µM)	50 (≈ 198 µM)	> 100	3.1 (≈ 12.3 µM)	25 (≈ 99.1 µM)	50 (≈ 198 µM)	50 (≈ 198 µM)	6.3 (≈ 25 µM)
CC1=CC(=O)[C@@]2(O[C@H]2C(=O)CC(C)C)C(=O)N1C	> 100	25 (≈ 99.5 µM)	> 100	12.5 (≈ 49.7 µM)	> 100	12.5 (≈ 49.7 µM)	> 100	100 (≈ 398 µM)	100 (≈ 398 µM)	
CC1=CC(=O)C2(OC2C(=O)CC(C)C)C(=O)N1 (stereo unspecified)	> 100	4.7 (≈ 19.8 µM)	100 (≈ 421 µM)	4.7 (≈ 19.8 µM)	50 (≈ 211 µM)	100 (≈ 421 µM)	> 100	33.9 (≈ 143 µM)	4.7 (≈ 19.8 µM)	> 100
CCCCCCCCCC(=O)[C@@H]1O[C@@]12C(=O)C=C(C)NC2=O		0.8 (≈ 2.6 µM)			> 100	0.2 (≈ 0.651 µM)	1.6 (≈ 5.21 µM)	0.8 (≈ 2.6 µM)	> 100	0.2 (≈ 0.651 µM)
CCCCCCCCCC(=O)[C@H]1O[C@@]12C(=O)C=C(C)NC2=O		0.4 (≈ 1.3 µM)		12.5 (≈ 40.7 µM)	> 100	0.2 (≈ 0.651 µM)	0.2 (≈ 0.651 µM)	3.1 (≈ 10.1 µM)	> 100	0.2 (≈ 0.651 µM)
CC(=O)[C@@H]1O[C@@]12C(=O)C=C(C)NC2=O	> 100	> 100	> 100	> 100	> 100	> 100	> 100	> 100	> 100	> 100
CC1=CC(=O)[C@@]2(O[C@@H]2C(=O)CC(C)C)C(=O)N1	> 100	6.3 (≈ 26.6 µM)	> 100	3.1 (≈ 13.1 µM)	50 (≈ 211 µM)	25 (≈ 105 µM)	> 100	50 (≈ 211 µM)	6.3 (≈ 26.6 µM)	
